Experimental data published in ChEMBL document CHEMBL1135409, “Structure-activity relationships of a novel class of endothelin-A receptor antagonists and discovery of potent and selective receptor antagonist, 2-(benzo[1,3]dioxol-5-yl)-6-isopropyloxy-4-(4-methoxyphenyl)-2H-chromene-3-carboxylic acid (S-1255). 1. Study on structure-activity relationships and …” (J Med Chem, 2002).

How the values were obtained:
[1] = target: T1, Endothelin receptor type B (Sus scrofa, UniProt P35463); experiment: Binding affinity to endothelin B receptor measured by inhibition of [125I]ET-3 binding recombinant pig ET-B receptor expressed in COS-7 cells; type: cell-based
T1 sequence (P35463 whole entry): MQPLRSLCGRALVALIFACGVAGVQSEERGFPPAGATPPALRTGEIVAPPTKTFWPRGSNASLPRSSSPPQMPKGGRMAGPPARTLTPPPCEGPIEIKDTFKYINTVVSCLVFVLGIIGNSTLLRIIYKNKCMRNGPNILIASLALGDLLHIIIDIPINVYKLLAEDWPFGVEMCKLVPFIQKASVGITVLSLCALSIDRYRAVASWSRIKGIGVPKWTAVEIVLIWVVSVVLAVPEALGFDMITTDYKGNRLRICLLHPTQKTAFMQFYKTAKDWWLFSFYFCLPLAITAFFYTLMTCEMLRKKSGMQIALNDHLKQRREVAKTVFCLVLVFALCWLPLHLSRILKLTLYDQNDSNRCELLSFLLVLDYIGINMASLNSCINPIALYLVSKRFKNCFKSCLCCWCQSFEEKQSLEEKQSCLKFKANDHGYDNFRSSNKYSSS
Summary of the method: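 COS cells transfected with porcine ETB cDNA, in Hank's solution with 20 mM HEPES and protease inhibitors. Stopped by filtration on GF/C filters presoaked in 1% polyethylenimine, washed with 50 mM Tris-HCl pH 7.4, then counted. Nonspecific binding taken with 0.1 μM ET-3.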

Endothelin-1 receptor = target: T2, Endothelin-1 receptor (Rattus norvegicus, UniProt P26684); experiment: Binding affinity for endothelin A receptor by inhibition of [125I]ET1 binding in rat aorta smooth muscle cells; type: tissue-based
T2 sequence (P26684 whole entry): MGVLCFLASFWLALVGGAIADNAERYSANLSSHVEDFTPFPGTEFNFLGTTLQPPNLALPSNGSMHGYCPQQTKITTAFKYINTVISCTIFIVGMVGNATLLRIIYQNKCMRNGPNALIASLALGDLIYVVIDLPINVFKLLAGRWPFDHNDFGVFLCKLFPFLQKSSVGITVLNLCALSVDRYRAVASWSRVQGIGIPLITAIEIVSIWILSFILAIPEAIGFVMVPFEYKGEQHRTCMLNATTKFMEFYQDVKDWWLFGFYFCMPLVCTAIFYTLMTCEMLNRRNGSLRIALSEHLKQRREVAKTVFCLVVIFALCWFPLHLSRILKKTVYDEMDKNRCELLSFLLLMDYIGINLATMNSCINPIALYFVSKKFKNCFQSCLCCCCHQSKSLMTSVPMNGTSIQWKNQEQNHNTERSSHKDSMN

[2] = Ratio of inhibitory concentrations at ET-B receptor relative to that of ET-A receptor

| Structure (SMILES) | IC50 [1] | IC50 (Endothelin-1 receptor) | Ratio [2] |
| --- | --- | --- | --- |
| CCCCOC1=C(C(=O)O)C(c2ccc3c(c2)OCO3)Oc2cccc(OCCC)c21 (stereo unspecified) | 6000 nM | – | – |
| COc1ccc(CCOC2=C(C(=O)O)C(c3ccc4c(c3)OCO4)Oc3ccc(OC(C)C)cc32)cc1 (stereo unspecified) | 200 nM | 3 nM | – |
| CCOc1ccc2c(c1)C(c1ccc(OC)cc1)=C(C(=O)O)C(c1ccc3c(c1)OCO3)O2 (stereo unspecified) | 400 nM | 3.8 nM | 110 |
| CC(C)Oc1ccc2c(c1)C=C(C(=O)O)C(c1ccc3c(c1)OCO3)O2 (stereo unspecified) | 52000 nM | 330 nM | 160 |
| COc1ccc(C2=C(C(=O)O)C(c3ccc4c(c3)OCO4)Oc3ccc(OC(C)CO)cc32)cc1 (stereo unspecified) | 170 nM | 2.8 nM | 61 |
| CC(C)Oc1ccc2c(c1)C=C(C(=O)O)[C@@H](c1ccc3c(c1)OCO3)O2 | 52000 nM | 240 nM | 220 |
| COC1=C(C(=O)O)[C@@H](c2ccc3c(c2)OCO3)Oc2ccc(OC(C)C)cc21 | 3500 nM | 5.2 nM | 670 |
| CCCOc1ccc2c(c1)C(c1ccc(OC)cc1)=C(C(=O)O)C(c1ccc3c(c1)OCO3)O2 (stereo unspecified) | 220 nM | 4.4 nM | 50 |
| CC(C)Oc1ccc2c(c1)C(c1ccc(C(C)C)cc1)=C(C(=O)O)C(c1ccc3c(c1)OCO3)O2 (stereo unspecified) | 750 nM | 4.9 nM | – |
| COC1=C(C(=O)O)C(c2ccc3c(c2)OCO3)Oc2ccc(OC(C)C)cc21 (stereo unspecified) | 6400 nM | 9.1 nM | 700 |
| CCCCCCCCCCOC1=C(C(=O)O)C(c2ccc3c(c2)OCO3)Oc2ccc(OC(C)C)cc21 (stereo unspecified) | 7600 nM | 130 nM | – |
| CCCCOc1ccc2c(c1)C(c1ccc3c(c1)OCO3)=C(C(=O)O)C(c1cccc(OC)c1)O2 (stereo unspecified) | 160 nM | 350 nM | – |
| CCCCOC1=C(C(=O)O)C(c2ccc3c(c2)OCO3)Oc2ccc(OCCC)cc21 (stereo unspecified) | 520 nM | 2 nM | 260 |
| CCCCOc1ccc2c(c1)C(c1ccc3c(c1)OCO3)=C(C(=O)O)C(c1ccc(OC)cc1OC)O2 (stereo unspecified) | 35 nM | 18 nM | – |
| COc1cccc(C2=C(C(=O)O)C(c3ccc4c(c3)OCO4)Oc3ccc(OC(C)C)cc32)c1 (stereo unspecified) | 470 nM | 1.6 nM | – |
| CCCCC1=C(C(=O)NS(C)(=O)=O)C(c2ccc3c(c2)OCO3)Oc2ccc(OC(C)C)cc21 (stereo unspecified) | – | 48 nM | – |
| COc1ccccc1C1=C(C(=O)O)C(c2ccc3c(c2)OCO3)Oc2ccc(OC(C)C)cc21 (stereo unspecified) | 3500 nM | 3 nM | – |
| COc1ccc(C2=C(C(=O)O)C(c3ccc4c(c3)OCO4)Oc3ccc(OC(C)C)cc32)cc1 (stereo unspecified) | – | 0.51 nM | – |
| CCCCC1=C(C(=O)O)[C@@H](c2ccc3c(c2)OCO3)Oc2ccc(OC(C)C)cc21 | 400 nM | 0.42 nM | 950 |
| CCCCOc1ccc2c(c1)C(c1ccc3c(c1)OCO3)=C(C(=O)O)C(c1ccc(OC)c(OC)c1)O2 (stereo unspecified) | 400 nM | 810 nM | – |
| COC(=O)C1=C(c2ccc(OC)cc2)c2cc(OC(C)C)ccc2OC1c1ccc2c(c1)OCO2 (stereo unspecified) | – | > 10000 nM | – |
| CCCCOc1ccc2c(c1)C(c1ccc3c(c1)OCO3)=C(C(=O)O)C(c1cc(OC)ccc1OC)O2 (stereo unspecified) | 1600 nM | 160 nM | – |

| Structure (SMILES) | IC50 [1] | IC50 (Endothelin-1 receptor) | Ratio [2] |
| --- | --- | --- | --- |
| COc1ccc(C2=C(C(=O)O)C(c3ccc4c(c3)OCO4)Oc3ccc(OCc4ccccc4)cc32)cc1 (stereo unspecified) | 790 nM | 62 nM | 13 |
| CC(C)Oc1ccc2c(c1)C(c1ccc3c(c1)OCO3)=C(C(=O)O)C(c1ccc3c(c1)OCO3)O2 (stereo unspecified) | 170 nM | 3.2 nM | – |
| CCCOc1ccc2c(c1)C(c1ccc3c(c1)OCO3)=C(C(=O)O)C(c1ccc(OC)cc1)O2 (stereo unspecified) | 72 nM | 220 nM | – |
| COc1ccc(C2=C(C(=O)O)C(c3ccc4c(c3)OCO4)Oc3ccccc32)cc1 (stereo unspecified) | 1400 nM | 86 nM | 16 |
| CCCCC1=C(c2nnn[nH]2)C(c2ccc3c(c2)OCO3)Oc2ccc(OC(C)C)cc21 (stereo unspecified) | – | 18 nM | – |
| CC(C)Oc1ccc2c(c1)C=C(C(=O)O)[C@H](c1ccc3c(c1)OCO3)O2 | > 100000 nM | – | > 60 |
| CCCCCOC1=C(C(=O)O)C(c2ccc3c(c2)OCO3)Oc2ccccc21 (stereo unspecified) | 1100 nM | 29 nM | – |
| CC(C)Oc1ccc2c(c1)C(c1ccc(O)cc1)=C(C(=O)O)C(c1ccc3c(c1)OCO3)O2 (stereo unspecified) | 4800 nM | 4.1 nM | – |
| COc1ccc(C2=C(C(N)=O)C(c3ccc4c(c3)OCO4)Oc3ccc(OC(C)C)cc32)cc1 (stereo unspecified) | – | 630 nM | – |
| C=CCCCOC1=C(C(=O)O)C(c2ccc3c(c2)OCO3)Oc2ccc(OC(C)C)cc21 (stereo unspecified) | – | 0.33 nM | – |
| CC(C)Oc1ccc2c(c1)C(c1ccccc1)=C(C(=O)O)C(c1ccc3c(c1)OCO3)O2 (stereo unspecified) | – | 3 nM | – |
| CCCCOc1ccc2c(c1)C(c1ccc3c(c1)OCO3)=C(C(=O)O)C(c1ccccc1OC)O2 (stereo unspecified) | 760 nM | 130 nM | – |
| CC(C)Oc1ccc2c(c1)C(c1ccc(OCc3ccccc3)cc1)=C(C(=O)O)C(c1ccc3c(c1)OCO3)O2 (stereo unspecified) | 600 nM | 6.3 nM | – |
| O=C(O)C1=C(c2ccc(Cl)cc2)c2ccccc2OC1c1ccc2c(c1)OCO2 (stereo unspecified) | 5800 nM | 800 nM | – |
| COc1ccccc1C1=C(C(=O)O)C(c2ccc3c(c2)OCO3)Oc2ccccc21 (stereo unspecified) | 31000 nM | 2200 nM | – |
| CCCC[C@@H]1c2cc(OC(C)C)ccc2O[C@H](c2ccc3c(c2)OCO3)[C@H]1C(=O)O | – | 77 nM | – |
| CCCOc1ccc2c(c1)C(c1ccc3c(c1)OCO3)=C(C(=O)O)C(c1ccc3c(c1)OCO3)O2 (stereo unspecified) | 80 nM | 43 nM | – |
| CC(C)Oc1ccc2c(c1)C(c1ccc(F)cc1)=C(C(=O)O)C(c1ccc3c(c1)OCO3)O2 (stereo unspecified) | – | 8 nM | – |
| COc1cccc(C2=C(C(=O)O)C(c3ccc4c(c3)OCO4)Oc3ccccc32)c1 (stereo unspecified) | 2800 nM | 700 nM | – |
| O=C(O)C1=Cc2ccccc2OC1c1ccc2c(c1)OCO2 (stereo unspecified) | > 100000 nM | 67000 nM | – |
| CC(C)Oc1ccc2c(c1)C(OCCCC#N)=C(C(=O)O)C(c1ccc3c(c1)OCO3)O2 (stereo unspecified) | 5800 nM | 6.8 nM | – |
| COc1ccc(C2=C(C(=O)NS(C)(=O)=O)C(c3ccc4c(c3)OCO4)Oc3ccc(OC(C)C)cc32)cc1 (stereo unspecified) | – | 1.8 nM | – |

| Structure (SMILES) | IC50 [1] | IC50 (Endothelin-1 receptor) | Ratio [2] |
| --- | --- | --- | --- |
| COc1ccc(C2=C(C(=O)O)C(c3ccc4c(c3)OCO4)Oc3c(OC)cccc32)cc1 (stereo unspecified) | 4000 nM | – | – |
| CCCCOc1ccc2c(c1)C(c1ccc3c(c1)OCO3)=C(C(=O)O)C(c1ccc(OC3CCCC3)cc1)O2 (stereo unspecified) | 2200 nM | 4800 nM | – |
| CCCOC1=C(C(=O)O)C(c2ccc3c(c2)OCO3)Oc2ccccc21 (stereo unspecified) | 10000 nM | 160 nM | – |
| CCCCC1=C(C(N)=O)C(c2ccc3c(c2)OCO3)Oc2ccc(OC(C)C)cc21 (stereo unspecified) | – | 410 nM | – |
| CC(C)Oc1ccc2c(c1)C(Cl)=C(C(=O)O)C(c1ccc3c(c1)OCO3)O2 (stereo unspecified) | 7200 nM | 12 nM | – |
| O=C(O)C1=C(c2ccc3c(c2)OCO3)c2ccccc2OC1c1ccc2c(c1)OCO2 (stereo unspecified) | 710 nM | 350 nM | – |
| COc1ccc(CC2=C(C(=O)O)C(c3ccc4c(c3)OCO4)Oc3ccc(OC(C)C)cc32)cc1 (stereo unspecified) | – | 0.32 nM | – |
| CCCCC1=C(C(=O)OC)C(c2ccc3c(c2)OCO3)Oc2ccc(OC(C)C)cc21 (stereo unspecified) | – | > 10000 nM | – |
| CCCCC1=C(C(=O)O)C(c2ccc3c(c2)OCO3)Oc2ccc(OC(C)C)cc21 (stereo unspecified) | – | – | 840 |
| Cc1ccc(C2=C(C(=O)O)C(c3ccc4c(c3)OCO4)Oc3ccccc32)cc1 (stereo unspecified) | 6900 nM | 530 nM | – |
| CCCCOc1ccc(C2Oc3ccc(OCCCC)cc3C(c3ccc4c(c3)OCO4)=C2C(=O)O)cc1 (stereo unspecified) | 3600 nM | 5200 nM | – |
| CCCCOc1ccc2c(c1)C(c1ccc3c(c1)OCO3)=C(C(=O)O)C(c1ccc(OC)cc1)O2 (stereo unspecified) | 43 nM | – | – |
| CCCCOC1=C(C(=O)O)C(c2ccc3c(c2)OCO3)Oc2ccc(OC(C)C)cc21 (stereo unspecified) | – | – | 1900 |
| CCOC1=C(C(=O)O)C(c2ccc3c(c2)OCO3)Oc2ccccc21 (stereo unspecified) | 15000 nM | 290 nM | – |
| CCCCOC1=C(C(=O)O)C(c2ccc3c(c2)OCO3)Oc2cc(OCCC)ccc21 (stereo unspecified) | 2800 nM | – | – |
| CC(C)Oc1ccc2c(c1)C(c1ccc3c(c1)OCO3)=C(C(=O)O)C(c1ccc(C(C)C)cc1)O2 (stereo unspecified) | 2700 nM | – | – |
| CCCCCCCOC1=C(C(=O)O)C(c2ccc3c(c2)OCO3)Oc2ccc(OC(C)C)cc21 (stereo unspecified) | 410 nM | 4.7 nM | – |
| CC(C)c1ccc(C2=C(C(=O)O)C(c3ccc4c(c3)OCO4)Oc3ccccc32)cc1 (stereo unspecified) | 2100 nM | 83 nM | – |
| COc1ccc([C@@H]2c3cc(OC(C)C)ccc3O[C@H](c3ccc4c(c3)OCO4)[C@H]2C(=O)O)cc1 | 3400 nM | 1.3 nM | – |
| CCOC1=C(C(=O)O)C(c2ccc3c(c2)OCO3)Oc2ccc(OC(C)C)cc21 (stereo unspecified) | 2800 nM | 2.2 nM | – |
| O=C(O)C1=C(c2ccccc2)c2ccccc2OC1c1ccc2c(c1)OCO2 (stereo unspecified) | > 100000 nM | 780 nM | – |
